Measurements as given in ChEMBL document CHEMBL4725355, “Design, Synthesis, and Preclinical Evaluation of 3-Methyl-6-(5-thiophenyl)-1,3-dihydro-imidazo[4,5-b]pyridin-2-ones as Selective GluN2B Negative Allosteric Modulators for the Treatment of Mood Disorders” (J Med Chem, 2020).
pIC50: −log10 of the molar value. Values after ≈ are worked out from the molar mass of the structure shown.

Tests used:
[1] = Solubility of compound in 30% sulfobutylether-beta-cyclodextrin; format: physicochemical
How it was run: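 Solubility of the compound assessed in dosing excipients, including 30% SBE-β-CD, 50% PEG-400 and 20% HP-β-CD. The aim was a solution usable for rat dosing; the 20% HP-β-CD formulation was checked for a 0.1 mg/mL solution to support a 0.5 mg/kg dose.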

[2] = AUC (0 to 24 hrs) in Sprague-Dawley rat at 125 mg/kg, po administered via gavage after 24 hrs using HPMC formulation by LC-MS/MS analysis; format: ADME, organism-based; design: route oral, dose 125 mg/kg, time <=24; details: in vivo
How it was run: (§1)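 Single oral gavage dose to male Sprague Dawley rats, 3 per dose level. Vehicles were a standard suspension in 5% HPMC (125, 250, 500 or 1000 mg/kg) or a nanosuspension (API:polymer 4:1), with stock diluted in vehicle on the day of dosing (100, 250 or 500 mg/kg). Blood was sampled at time points from 0.5 to 24 h.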

[3] = Half life in monkey at 0.1 mg/kg, iv by LC-MS/MS analysis; format: ADME, organism-based, Macaca mulatta; details: rhesus monkey, in vivo
[4] = AUC (infinity) in Sprague-Dawley rat at 0.5 mg/kg, iv or 2.5 mg/kg, po using 1:1 PEG-400/water formulation by LC-MS/MS analysis; format: ADME, organism-based; design: dose 2.5 mg/kg; details: in vivo
How it was run: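 Rat IV/PO PK at 0.5 mg/kg IV and 2.5 mg/kg PO, dosed in 1:1 PEG400/water, n=3.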

[5] = Drug level in Sprague-Dawley rat brain hippocampus at 0.03 mg/kg, iv after 120 min by LC-MS/MS analysis; format: ADME, organism-based; details: read-out: Drug uptake
How it was run: (§2)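 Single i.v. dose of 0.03 mg/kg in 50% (w/v) PEG/water, pH 7.4; rats n=3 per group, killed at 5, 10, 30, 60 and 120 min. Cerebellum, cortex, striatum and hippocampus dissected, weighed and homogenized; drug quantified by LC-MS/MS and normalized to tissue weight. P<0.05 taken as significant versus cerebellum.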

Cytochrome P450 2C19 = Cytochrome P450 2C19 (Homo sapiens, UniProt P33261); assay: Inhibition of CYP2C19 in human liver microsomes using S-mephenytoin as substrate measured after 15 mins by LC-MS/MS analysis; format: ADME
Sequence of Cytochrome P450 2C19 (P33261 whole entry, canonical isoform): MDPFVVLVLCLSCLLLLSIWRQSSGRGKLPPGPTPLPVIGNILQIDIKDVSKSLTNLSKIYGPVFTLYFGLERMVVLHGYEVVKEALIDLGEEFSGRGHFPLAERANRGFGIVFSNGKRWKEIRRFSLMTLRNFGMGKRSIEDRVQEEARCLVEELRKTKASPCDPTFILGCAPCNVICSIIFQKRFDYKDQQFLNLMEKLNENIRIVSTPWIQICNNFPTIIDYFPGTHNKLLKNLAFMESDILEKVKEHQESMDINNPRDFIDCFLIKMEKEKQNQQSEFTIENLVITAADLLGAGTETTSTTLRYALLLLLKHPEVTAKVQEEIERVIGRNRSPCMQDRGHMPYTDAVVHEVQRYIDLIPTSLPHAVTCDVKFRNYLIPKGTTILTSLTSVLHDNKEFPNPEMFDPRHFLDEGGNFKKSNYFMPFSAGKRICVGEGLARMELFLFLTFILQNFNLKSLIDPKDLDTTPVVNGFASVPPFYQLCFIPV
How it was run: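 Human liver microsomes incubated with isoform-specific probe substrates and the test compound at concentrations up to 20 µM. IC50 derived from inhibition of metabolite formation; mean of two independent experiments, with known specific inhibitors as positive controls.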

[6] = AUC (infinity) in mouse at 2.5 mg/kg, po by LC-MS/MS analysis; format: ADME, organism-based; design: route oral, time infinity, dose 2.5 mg/kg; details: in vivo
[7] = Tmax in Sprague-Dawley rat at 100 mg/kg, po administered via gavage after 24 hrs using nanosuspension formulation by LC-MS/MS analysis; format: ADME, organism-based; details: in vivo
How it was run: (§3)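 Single oral gavage of a nanosuspension (API:polymer 4:1), diluted with vehicle on the dosing day, at 100, 250 or 500 mg/kg to male Sprague Dawley rats, 3 per dose. Plasma was sampled from 0.5 to 24 h.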

[8] = Intrinsic clearance in human liver microsomes at 1 uM after 5 to 60 mins in presence of NADPH by LC-MS/MS analysis; format: ADME, Microsome; details: time 5-60 min, read-out: CLH
[9] = (§4) Ratio of Cmax in Sprague-Dawley rat at 250 mg/kg, po administered via gavage after 24 hrs using HPMC formulation by LC-MS/MS analysis to EC70 for ex vivo receptor occupancy at GluN2B in po dosed Sprague-Dawley rat assessed as 3-[3H] 1-(azetidin-1-yl)-2-[6-(4-fluoro-3-methyl-phenyl)pyrrolo[3,2-b]pyridin-1-yl]-ethanone labelling; format: ADME, organism-based
[10] = Tmax in Sprague-Dawley rat at 500 mg/kg, po administered via gavage after 24 hrs using nanosuspension formulation by LC-MS/MS analysis; format: ADME, organism-based; details: in vivo; how it was run: as §3
[11] = AUC (infinity) in dog at 0.1 mg/kg, iv by LC-MS/MS analysis; format: ADME, organism-based, Canis lupus familiaris; design: time infinity, route intravenous, dose 0.1 mg/kg; details: in vivo
[12] = as §4, with “500 mg/kg/day,” for “250 mg/kg,”, “as nanosuspension measured for 14 days” for “via gavage after 24 hrs using HPMC formulation by LC-MS/MS analysis”; format: ADME, organism-based; details: 336 h
[13] = Drug level in Sprague-Dawley rat brain cerebellum at 0.03 mg/kg, iv after 60 min by LC-MS/MS analysis; format: ADME, organism-based; details: read-out: Drug uptake; how it was run: as §2
[14] = Half life in Sprague-Dawley rat at 0.5 mg/kg, iv by LC-MS/MS analysis; format: ADME, organism-based; details: in vivo
[15] = Oral bioavailability in Sprague-Dawley rat at 2.5 mg/kg by LC-MS/MS analysis; format: ADME, organism-based; details: in vivo
[16] = Tmax in Sprague-Dawley rat at 500 mg/kg, po administered via gavage after 24 hrs using HPMC formulation by LC-MS/MS analysis; format: ADME, organism-based; details: in vivo
How it was run: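 Single oral gavage of a 5% HPMC suspension at 125, 250, 500 or 1000 mg/kg to male Sprague Dawley rats, 3 per group. Plasma was sampled at 6 time points from 0.5 to 24 h.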

[17] = Ex vivo receptor occupancy at GluN2B in Sprague-Dawley rat assessed as 3-[3H] 1-(azetidin-1-yl)-2-[6-(4-fluoro-3-methyl-phenyl)pyrrolo[3,2-b]pyridin-1-yl]-ethanone labelling at 3 mg/kg, po measured after 2 hrs by autoradiography; format: functional
How it was run: (§5)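 Rats dosed orally at 3 mg/kg in 20% HP-β-CD; brains taken at 0.5, 2 and 6 h. Ex vivo autoradiography of brain slices with the ³H pyrrolo[3,2-b]pyridine GluN2B tracer. Labelling expressed relative to matching brain areas of vehicle-treated animals; n=2, ± SEM.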

[18] = target: Voltage-gated inwardly rectifying potassium channel KCNH2 (Homo sapiens, UniProt Q12809); assay: Inhibition of human ERG expressed in CHO cells measured after 5 mins by Qpatch method; format: cell-based
Sequence of Voltage-gated inwardly rectifying potassium channel KCNH2 (Q12809 whole entry): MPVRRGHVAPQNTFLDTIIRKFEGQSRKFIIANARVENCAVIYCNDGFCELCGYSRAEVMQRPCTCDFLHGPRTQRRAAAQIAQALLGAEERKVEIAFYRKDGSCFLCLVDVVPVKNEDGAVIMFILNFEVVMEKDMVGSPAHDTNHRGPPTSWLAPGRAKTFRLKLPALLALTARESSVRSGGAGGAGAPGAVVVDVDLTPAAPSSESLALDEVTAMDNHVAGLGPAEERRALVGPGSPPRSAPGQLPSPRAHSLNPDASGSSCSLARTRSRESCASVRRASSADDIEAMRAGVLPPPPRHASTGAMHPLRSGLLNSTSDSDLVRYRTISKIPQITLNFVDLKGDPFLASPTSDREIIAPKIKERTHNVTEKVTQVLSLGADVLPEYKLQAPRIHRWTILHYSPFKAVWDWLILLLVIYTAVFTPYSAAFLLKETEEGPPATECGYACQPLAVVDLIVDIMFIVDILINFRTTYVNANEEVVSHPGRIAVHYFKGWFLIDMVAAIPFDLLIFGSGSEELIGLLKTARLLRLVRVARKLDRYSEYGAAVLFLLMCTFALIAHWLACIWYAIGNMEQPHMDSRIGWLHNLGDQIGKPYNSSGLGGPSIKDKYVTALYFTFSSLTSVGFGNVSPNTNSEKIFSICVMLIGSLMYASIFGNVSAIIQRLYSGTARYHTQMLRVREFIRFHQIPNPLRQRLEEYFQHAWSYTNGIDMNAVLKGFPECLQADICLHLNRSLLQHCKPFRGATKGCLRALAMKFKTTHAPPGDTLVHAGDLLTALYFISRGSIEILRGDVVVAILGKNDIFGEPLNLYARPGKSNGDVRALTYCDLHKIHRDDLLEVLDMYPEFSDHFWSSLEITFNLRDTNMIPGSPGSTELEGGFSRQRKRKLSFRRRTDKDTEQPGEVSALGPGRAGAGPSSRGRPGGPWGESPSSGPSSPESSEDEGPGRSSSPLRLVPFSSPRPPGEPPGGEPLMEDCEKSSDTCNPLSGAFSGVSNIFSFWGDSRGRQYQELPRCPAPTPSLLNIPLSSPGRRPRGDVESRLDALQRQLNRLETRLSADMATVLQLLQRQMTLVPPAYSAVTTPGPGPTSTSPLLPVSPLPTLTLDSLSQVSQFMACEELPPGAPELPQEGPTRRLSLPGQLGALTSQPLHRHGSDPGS
How it was run: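 CHO cells stably expressing hERG, whole-cell QPatch. Vehicle applied 5 min, then 0.3, 3.0, 10 and 30 µM in rising order, each concentration applied twice. Current measured after 5 min as the average of 3 voltage pulses; block taken relative to vehicle pretreatment, mean ± SEM.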

[19] = Tmax in Sprague-Dawley rat at 0.5 mg/kg, iv or 2.5 mg/kg, po using 1:1 PEG-400/water formulation by LC-MS/MS analysis; format: ADME, organism-based; details: in vivo
How it was run: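 Rat PK at 0.5 mg/kg i.v. and 2.5 mg/kg p.o., vehicle 1:1 PEG400/water. n=3, values given as mean ± SD.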

[20] = Ex vivo receptor occupancy at GluN2B in Sprague-Dawley rat assessed as 3-[3H] 1-(azetidin-1-yl)-2-[6-(4-fluoro-3-methyl-phenyl)pyrrolo[3,2-b]pyridin-1-yl]-ethanone labelling at 3 mg/kg, po measured after 6 hrs by autoradiography; format: functional; how it was run: as §5
[21] = Solubility of compound in FASSIF at pH 6.8 measured after 3 days; format: physicochemical; details: time 3 day
How it was run: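 Solubility in aqueous buffer at pH 2 and pH 7, and in simulated gastric and intestinal fluids.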

[22] = Drug level in Sprague-Dawley rat brain cerebellum at 0.03 mg/kg, iv after 5 min by LC-MS/MS analysis; format: ADME, organism-based; details: read-out: Drug uptake; how it was run: as §2
[23] = Oral bioavailability in monkey at 0.5 mg/kg by LC-MS/MS analysis; format: ADME, organism-based, Macaca mulatta; details: rhesus monkey, in vivo
[24] = Half life in mouse at 0.5 mg/kg, iv by LC-MS/MS analysis; format: ADME, organism-based; details: in vivo
[25] = AUC (0 to 24 hrs) in Sprague-Dawley rat at 500 mg/kg, po administered via gavage after 24 hrs using nanosuspension formulation by LC-MS/MS analysis; format: ADME, organism-based; design: route oral, dose 500 mg/kg, time <=24; details: in vivo; how it was run: as §1

- solubility [1]: < 1000 µg/mL
- AUC(0-t) [2]: 22800 ng·h/mL
- half-life [3]: 1.1 h
- AUC(0-inf) [4]: 1830 ng·h/mL
- concentration at 2 h [5]: 10.1 ng/mL
- pIC50 (Cytochrome P450 2C19): < 4.30
- AUC(0-inf) [6]: 539 ng·h/mL
- Tmax [7]: 2.7 h
- microsomal CLint at 1 µM [8]: 5.4 µL/min/mg
- Ratio [9]: 8
- Tmax [10]: 3.3 h
- AUC(0-inf) [11]: 126 ng·h/mL
- Ratio [12]: 31
- concentration at 1 h [13]: 11.9 ng/mL
- half-life [14]: 0.8 h
- bioavailability [15]: 132%
- Tmax [16]: 1 h
- Tmax [19]: 1.3 h
- solubility at 72 h [21]: 8.4 µM (≈ 3.33 µg/mL)
- concentration at 5 min [22]: 19.3 ng/mL
- bioavailability [23]: 41%
- half-life [24]: 0.9 h
- AUC(0-t) [25]: 156000 ng·h/mL
SMILES: Cn1c(=O)n(CC(=O)N2CCC2)c2cc(-c3ccc(C(F)(F)F)s3)cnc21
- Occ [17]: 76%
- pIC50 [18]: < 4.52
- Occ [20]: 31%
